Experimental data: ChEMBL document CHEMBL1121556, “Structure-activity relationships in a series of newly synthesized 1-amino-substituted ellipticine derivatives” (J Med Chem, 1980)

Tests used:
[1] = test system: Mus musculus; assay: In vivo evaluation of antitumor activity on L1210 leukemia cells at the dose 5 mg/kg administered intraperitoneally 1 day after 10 e5 L1210 leukemia cells and increase in life span;; assay type: functional; conditions: L1210, ip, 24 h, route intraperitoneal
[2] = test system: Mus musculus; assay: In Vivo antitumor activity on grafted tumor friend cells at the dose 5 mg/kg and decrease in intravenous 10 e 6 cells and median survival time; assay type: functional
How it was run: (§1)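 Friend tumor cells, 10^6, injected iv into syngeneic mice. Mice randomized in groups of 16. Drug dissolved in acidified saline (equimolar acetic acid) and given as a single iv dose 3 days after inoculation. Median survival time recorded. %ILS = (treated median survival − control median survival)/control median survival × 100.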

[3] = test system: Mus musculus; assay: In vivo evaluation of antitumor activity on L1210 leukemia cells at the dose 5 mg/kg administered intraperitoneally 1 day after 10 e5 L1210 leukemia cells and Mean survival time; assay type: functional; conditions: route intraperitoneal
[4] = test system: Mus musculus; assay: In vivo acute toxicity (nonlethal dose) against mice by intraperitoneal administration; assay type: organism-based; conditions: ip
How it was run: (§2)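 Mice (ICFW, C3H or B6D2 F1; 6-8 weeks; 22-24 g) in five groups of six. Drug dissolved in acidified saline (equimolar acetic acid) and given as a single ip or iv dose of 2, 5, 10, 25 or 50 mg/kg. Mortality observed over 30 days to set the lethal dose (LD100) and the highest nonlethal dose (LD0).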

[5] = test system: Nucleic Acid; assay: B app constant towards DNA; assay type: nucleic-acid assay; conditions: Bos taurus
How it was run: (§3)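 Association constants for DNA binding were derived from absorption changes of calf thymus DNA at 6 × 10^-7 M, expressed as mononucleotide concentration. The buffer was 50 mM Tris-HCl, pH 7.4, with 0.1 M NaCl.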

[6] = test system: Mus musculus; assay: In vivo acute toxicity (lethal dose) against mice by intraperitoneal administration; assay type: organism-based; conditions: ip; how it was run: as §2
[7] = test system: Nucleic Acid; assay: (§4) Apparent association constant towards DNA at concentration of 10e-7/M; assay type: nucleic-acid assay; conditions: Bos taurus; how it was run: as §3
[8] = test system: Friend leukemia cells (Mus musculus); assay: In vitro concentration required for growth inhibition of murine Friend leukemia cell; conditions: read-out: ID50 (the source's name)
[9] = test system: Mus musculus; assay: In vivo antitumor activity on L1210 leukemia cells at the dose 5 mg/kg administered intraperitoneally 1 day after 10 e5 L1210 leukemia cells and range of deaths; assay type: functional; conditions: route intraperitoneal
[10] = test system: Mus musculus; assay: In Vivo evaluation for the antitumor activity on grafted tumor friend cells at the dose 5 mg/kg and Increase in the life span; assay type: functional; how it was run: as §1
[11] = test system: Mus musculus; assay: In vivo acute toxicity (nonlethal dose) against mice by intravenous administration; assay type: organism-based; how it was run: as §2
[12] = test system: Mus musculus; assay: In vivo antitumor activity on L1210 leukemia cells at the dose 2.5 mg/kg administered intraperitoneally 1 day after 10 e5 L1210 leukemia cells and range of deaths; assay type: functional; conditions: route intraperitoneal
[13] = test system: Mus musculus; assay: In Vivo antitumor activity on grafted tumor friend cells at the dose 2.5 mg/kg and decrease in intravenous 10 e 6 cells and median survival time; assay type: functional; how it was run: as §1
[14] = test system: Mus musculus; assay: In Vivo evaluation for the antitumor activity on grafted tumor friend cells at the dose 2.5 mg/kg and Increase in the life span; assay type: functional; how it was run: as §1
[15] = test system: Mus musculus; assay: In vivo evaluation for the antitumor activity on L1210 leukemia cells at the dose 2.5 mg/kg administered intraperitoneally 1 day after 10 e5 L1210 leukemia cells and increase in life span; assay type: functional; conditions: L1210, ip, 24 h, route intraperitoneal
[16] = test system: Mus musculus; assay: In vivo evaluation for the antitumor activity on L1210 leukemia cells at the dose 2.5 mg/kg administered intraperitoneally 1 day after 10 e5 L1210 leukemia cells and Mean survival time; assay type: functional; conditions: route intraperitoneal
[17] = test system: Mus musculus; assay: In vivo acute toxicity (lethal dose) against mice by intravenous administration; assay type: organism-based; how it was run: as §2
[18] = test system: Mus musculus; assay: In vivo evaluation of antitumor activity on L1210 leukemia cells at the dose 15 mg/kg administered intraperitoneally 1 day after 10 e5 L1210 leukemia cells and increase in life span;(P<0.001); assay type: functional; conditions: L1210, ip, 24 h, route intraperitoneal
[19] = test system: Mus musculus; assay: In vivo antitumor activity on L1210 leukemia cells at the dose 15 mg/kg administered intraperitoneally 1 day after 10 e5 L1210 leukemia cells and range of deaths; assay type: functional; conditions: route intraperitoneal
[20] = test system: Nucleic Acid; assay: as §4; assay type: nucleic-acid assay; conditions: Bos taurus; remark: listed apart in the source
How it was run: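 Apparent association constant from absorption changes of 6 × 10^-7 M calf thymus DNA (as mononucleotide concentration) in 50 mM Tris-HCl, pH 7.4, 0.1 M NaCl.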

[21] = test system: Mus musculus; assay: In vivo evaluation of antitumor activity on L1210 leukemia cells at the dose 5 mg/kg administered intraperitoneally 1 day after 10 e5 L1210 leukemia cells and Mean survival time; conditions: route intraperitoneal
[22] = test system: Mus musculus; assay: In Vivo evaluation for the antitumor activity on grafted tumor friend cells at the dose 20 mg/kg and Increase in the life span was determined; assay type: functional; how it was run: as §1
[23] = test system: Mus musculus; assay: In Vivo antitumor activity on grafted tumor friend cells at the dose 5 mg/kg and decrease in intravenous 10 e 6 cells and median survival time was determined; assay type: functional; how it was run: as §1
[24] = test system: Mus musculus; assay: In vivo evaluation for the antitumor activity on L1210 leukemia cells at the dose 15 mg/kg administered intraperitoneally 1 day after 10 e5 L1210 leukemia cells and increase in life span;(P<0.01).; assay type: functional; conditions: L1210, ip, 24 h, route intraperitoneal
[25] = test system: Mus musculus; assay: In vivo evaluation for the antitumor activity on L1210 leukemia cells at the dose 15 mg/kg administered intraperitoneally; assay type: functional; conditions: route intraperitoneal
[26] = test system: Nucleic Acid; assay: Apparent association constant towards DNA at concentration of 1E-7/M; assay type: nucleic-acid assay; conditions: Bos taurus; how it was run: as §3
[27] = test system: Mus musculus; assay: In vivo evaluation of antitumor activity on L1210 leukemia cells at the dose 15 mg/kg administered intraperitoneally 1 day after 10 e5 L1210 leukemia cells and increase in life span; assay type: functional; conditions: L1210, ip, 24 h, route intraperitoneal
[28] = test system: Mus musculus; assay: In vivo evaluation of antitumor activity on L1210 leukemia cells at the dose 15 mg/kg administered intraperitoneally 1 day after 10 e5 L1210 leukemia cells and Mean survival time; assay type: functional; conditions: route intraperitoneal
[29] = test system: Nucleic Acid; assay: Apparent association constant towards DNA at concentration of 10e-7/M.; assay type: nucleic-acid assay; conditions: Bos taurus; how it was run: as §3
[30] = test system: Nucleic Acid; assay: Apparent association constant towards DNA at concentration of 10 E-7/M; assay type: nucleic-acid assay; conditions: Bos taurus; how it was run: as §3

COc1ccc2[nH]c3c(C)c4ccnc(NCCN)c4cc3c2c1
ILS at 5 mg/kg [1]: 8.7%
MST [2]: 10.1 days
MST [3]: 13.8 days
LD0 [4]: 5 mg/kg
Bapp [5]: 0.135
LD100 [6]: 10 mg/kg
K app [7]: 3.3e+07 M⁻¹
IC50 [8]: 100 nM
Range of deaths [9]: 20 days
ILS at 5 mg/kg [10]: 18.8%

CCN(CC)CCCNc1nccc2c(C)c3[nH]c4ccc(O)cc4c3c(C)c12
LD0 [11]: 2 mg/kg
Range of deaths [12]: 19 days
MST [13]: 11.4 days
LD0 [4]: 2.5 mg/kg
Bapp [5]: 0.16
ILS at 2.5 mg/kg [14]: 34.1%
LD100 [6]: 7 mg/kg
ILS at 2.5 mg/kg [15]: 57.1%
MST [16]: 16.4 days
K app [7]: 2e+07 M⁻¹
IC50 [8]: 30 nM
LD100 [17]: 7 mg/kg

COc1ccc2[nH]c3c(C)c4ccnc(NCCN(C)C)c4cc3c2c1
Bapp [5]: 0.11
K app [7]: 2.8e+07 M⁻¹
IC50 [8]: 800 nM

COc1ccc2[nH]c3c(C)c4ccnc(N5CCCCC5)c4cc3c2c1
IC50 [8]: 30000 nM

CCN(CC)CCCNc1nccc2c(C)c3[nH]c4ccc(OCc5ccccc5)cc4c3cc12
IC50 [8]: 2000 nM

CCN(CC)CCCNc1nccc2c(C)c3[nH]c4ccc(O)cc4c3cc12
LD0 [11]: 5 mg/kg
ILS at 15 mg/kg [18]: 49.5%
Range of deaths [19]: 18 days
LD0 [4]: 5 mg/kg
Bapp [5]: 0.11
LD100 [6]: 15 mg/kg
K app [20]: 3.7e+07 M⁻¹
MST [21]: 16 days
ILS at 20 mg/kg [22]: 29.4%
IC50 [8]: 20 nM
LD100 [17]: 15 mg/kg
MST [23]: 11 days

CCN(CC)CCCNc1nccc2c(C)c3[nH]c4ccc(OC)cc4c3cc12
Range of deaths [19]: 19 days
ILS at 15 mg/kg [24]: 24.6%
LD0 [4]: 15 mg/kg
Bapp [5]: 0.1
LD100 [6]: 30 mg/kg
MST [25]: 14.3 days
K app [26]: 3.15e+07 M⁻¹
IC50 [8]: 5000 nM

COc1ccc2[nH]c3c(C)c4ccnc(NCCCN(C)C)c4c(C)c3c2c1
Range of deaths [19]: 18 days
ILS at 15 mg/kg [27]: 33.3%
MST [28]: 15.3 days
LD0 [4]: 15 mg/kg
LD100 [6]: 30 mg/kg
IC50 [8]: 300 nM

COc1ccc2[nH]c3c(C)c4ccnc(NCCCCCCN)c4cc3c2c1
K app [29]: 3.5e+07 M⁻¹
Bapp [5]: 0.11
IC50 [8]: 800 nM

COc1ccc2[nH]c3c(C)c4ccnc(NCCCCCN)c4cc3c2c1
K app [29]: 4.5e+07 M⁻¹
Bapp [5]: 0.15
IC50 [8]: 500 nM

COc1ccc2[nH]c3c(C)c4ccnc(Nc5ccc(NS(C)(=O)=O)cc5)c4cc3c2c1
IC50 [8]: 2000 nM

COc1ccc2[nH]c3c(C)c4ccnc(NCCCN)c4cc3c2c1
K app [30]: 3.05e+07 M⁻¹
Bapp [5]: 0.07
IC50 [8]: 200 nM

COc1ccc2[nH]c3c(C)c4cc[n+](C)c(Nc5ccccc5)c4cc3c2c1
IC50 [8]: 5000 nM

Cc1c2cc[n+](C)cc2c(C)c2c1[nH]c1ccc(O)cc12 [ELLIPTINIUM]
IC50 [8]: 300 nM
